Reference: ChEMBL document CHEMBL5303300, “EUbOPEN Chemogenomics Library - Multiplex” (2023)
“And” between values parts separate entries of the source, which are not always exact repeats. Equal entries are not always repeated.

How the values were obtained:
[1] = test system: Fibroblast; test: Multiplex assay against human fibroblast; format: toxicity, cell-based; conditions: number of replicates 2
Outline: (§1)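 Four dyes were applied at seeding to live cells: Hoechst33342, BioTracker Green Microtubule Cytoskeleton Dye, MitoTracker Red and Annexin V Alexa Fluor 680. Imaging after compound addition used a CQ1 microscope at 37°C and 5% CO2. CellPathfinder machine-learning gating then sorted cells into Hoechst high-intensity objects or normal cells, normal cells into healthy, pyknosed or fragmented nuclei, and pyknosed cells into mitotic or apoptotic, with tubulin, mitochondrial-mass and membrane-permeability phenotypes given as per cents of healthy-nucleus cells.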

[2] = test system: U2OS; test: Multiplex assay against U2OS; format: toxicity, cell-based; conditions: human, number of replicates 2; outline: as §1
[3] = 12 h, 1 µM, compound concentration 1 uM
[4] = 12 h, 10 µM, compound concentration 10 uM
[5] = 24 h, 1 µM, compound concentration 1 uM
[6] = 24 h, 10 µM, compound concentration 10 uM
[7] = 48 h, 1 µM, compound concentration 1 uM
[8] = 48 h, 10 µM, compound concentration 10 uM

Br.Oc1cc2c(cc1O)C(c1ccccc1)CNCC2 (stereo unspecified)
Population Apoptotic (%) [1, 3]: 86% and 44%
Population Fragmented Nuclei (%) [1, 3]: 18% and 16%
Population Healthy Nuclei (%) [1, 3]: 73%
Population Hoechst High Intensity Objects (%) [1, 3]: 0%
Population Membrane Permeable-Phenotype (%) [1, 3]: 5% and 4%
Population Mitochondria Different-Phenotype (%) [1, 3]: 0% and 1%
Population Normal (%) [1, 3]: 100% and 99%
Population Pyknosed Nuclei (%) [1, 3]: 8% and 10%
Population Tubulin-Different-Phenotype (%) [1, 3]: 7% and 6%
Total Cell Count [1, 3]: 185 and 180
Population Apoptotic (%) [1, 4]: 76% and 66%
Population Fragmented Nuclei (%) [1, 4]: 13% and 12%
Population Healthy Nuclei (%) [1, 4]: 76% and 79%
Population Hoechst High Intensity Objects (%) [1, 4]: 0%
Population Membrane Permeable-Phenotype (%) [1, 4]: 2%
Population Mitochondria Different-Phenotype (%) [1, 4]: 0% and 4%
Population Mitotic Cells (%) [1, 4]: 23% and 33%
Population Normal (%) [1, 4]: 100%
Population Pyknosed Nuclei (%) [1, 4]: 9% and 8%
Population Tubulin-Different-Phenotype (%) [1, 4]: 15% and 11%
Total Cell Count [1, 4]: 132 and 172
Population Apoptotic (%) [1, 5]: 31% and 66%
Population Fragmented Nuclei (%) [1, 5]: 18% and 16%
Population Healthy Nuclei (%) [1, 5]: 69% and 76%
Population Hoechst High Intensity Objects (%) [1, 5]: 0%
Population Membrane Permeable-Phenotype (%) [1, 5]: 6% and 4%
Population Mitochondria Different-Phenotype (%) [1, 5]: 0%
Population Mitotic Cells (%) [1, 5]: 68% and 33%
Population Normal (%) [1, 5]: 100%
Population Pyknosed Nuclei (%) [1, 5]: 11% and 6%
Population Tubulin-Different-Phenotype (%) [1, 5]: 6% and 2%
Total Cell Count [1, 5]: 187 and 183
Population Apoptotic (%) [1, 6]: 80% and 50%
Population Fragmented Nuclei (%) [1, 6]: 12% and 13%
Population Healthy Nuclei (%) [1, 6]: 84% and 79%
Population Hoechst High Intensity Objects (%) [1, 6]: 0%
Population Membrane Permeable-Phenotype (%) [1, 6]: 1%
Population Mitochondria Different-Phenotype (%) [1, 6]: 0% and 1%
Population Mitotic Cells (%) [1, 6]: 20% and 50%
Population Normal (%) [1, 6]: 100%
Population Pyknosed Nuclei (%) [1, 6]: 3% and 7%
Population Tubulin-Different-Phenotype (%) [1, 6]: 9% and 13%
Total Cell Count [1, 6]: 140 and 169
Population Apoptotic (%) [1, 7]: 90% and 54%
Population Fragmented Nuclei (%) [1, 7]: 18% and 14%
Population Healthy Nuclei (%) [1, 7]: 75% and 79%
Population Hoechst High Intensity Objects (%) [1, 7]: 0%
Population Membrane Permeable-Phenotype (%) [1, 7]: 2%
Population Mitochondria Different-Phenotype (%) [1, 7]: 0%
Population Normal (%) [1, 7]: 100%
Population Pyknosed Nuclei (%) [1, 7]: 5%
Population Tubulin-Different-Phenotype (%) [1, 7]: 4% and 3%
Total Cell Count [1, 7]: 175 and 194
Population Apoptotic (%) [1, 8]: 25% and 42%
Population Fragmented Nuclei (%) [1, 8]: 19% and 17%
Population Healthy Nuclei (%) [1, 8]: 77% and 78%
Population Hoechst High Intensity Objects (%) [1, 8]: 0%
Population Membrane Permeable-Phenotype (%) [1, 8]: 0% and 1%
Population Mitochondria Different-Phenotype (%) [1, 8]: 0%
Population Mitotic Cells (%) [1, 8]: 75% and 57%
Population Normal (%) [1, 8]: 100%
Population Pyknosed Nuclei (%) [1, 8]: 2% and 3%
Population Tubulin-Different-Phenotype (%) [1, 8]: 10% and 9%
Total Cell Count [1, 8]: 163 and 182
Population Fragmented Nuclei (%) [2, 3]: 14% and 5%
Population Healthy Nuclei (%) [2, 3]: 80% and 82%
Population Hoechst High Intensity Objects (%) [2, 3]: 0%
Population Membrane Permeable-Phenotype (%) [2, 3]: 2% and 1%
Population Mitochondria Different-Phenotype (%) [2, 3]: 0%
Population Mitotic Cells (%) [2, 3]: 100% and 50%
Population Normal (%) [2, 3]: 100%
Population Pyknosed Nuclei (%) [2, 3]: 6% and 11%
Population Tubulin-Different-Phenotype (%) [2, 3]: 67% and 89%
Population Apoptotic (%) [2, 4]: 57% and 30%
Population Healthy Nuclei (%) [2, 4]: 33% and 85%
Population Hoechst High Intensity Objects (%) [2, 4]: 0%
Population Membrane Permeable-Phenotype (%) [2, 4]: 0% and 1%
Population Mitochondria Different-Phenotype (%) [2, 4]: 0% and 1%
Population Mitotic Cells (%) [2, 4]: 42% and 69%
Population Normal (%) [2, 4]: 100%
Population Tubulin-Different-Phenotype (%) [2, 4]: 50% and 75%
Population Apoptotic (%) [2, 5]: 50% and 61%
Population Fragmented Nuclei (%) [2, 5]: 8% and 5%
Population Healthy Nuclei (%) [2, 5]: 83% and 82%
Population Hoechst High Intensity Objects (%) [2, 5]: 2% and 0%
Population Membrane Permeable-Phenotype (%) [2, 5]: 2% and 0%
Population Mitochondria Different-Phenotype (%) [2, 5]: 2% and 0%
Population Mitotic Cells (%) [2, 5]: 50% and 38%
Population Normal (%) [2, 5]: 97% and 100%
Population Pyknosed Nuclei (%) [2, 5]: 8% and 11%
Population Tubulin-Different-Phenotype (%) [2, 5]: 67% and 91%
